Laboratory results from article PMC5361409 (Bioorganic & medicinal chemistry letters, 2016).
“Also recorded” adds a separate entry of the source.

What was measured:
[1] = Intrinsic clearance in human liver microsomes; assay type: in vitro ADME; conditions: for CLint scaled: human, liver microsomes; for predicted clearance: predicted from CLINT in liver microsomes (rat and human), in words
[2] = Intrinsic clearance in rat liver microsomes; assay type: in vitro ADME
D1 = D1 (Homo sapiens, UniProt P21728); assay: Dopamine receptor selectivity, radioligand binding at EuroFins: D1; conditions: read-out: % inhibition at 10 µM D1 (%)
Outline: (§1)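 Contract radioligand binding screen against the indicated human dopamine receptor subtype. Each test compound was run in duplicate, and the read-out is percent inhibition of specific radioligand binding.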

D3 = D3 (Homo sapiens, UniProt P35462); assay: Dopamine receptor selectivity, radioligand binding at EuroFins: D3; conditions: read-out: % inhibition at 10 µM D3 (%)
Outline: as §1

D5 = D5 (Homo sapiens, UniProt P21918); assay: Dopamine receptor selectivity, radioligand binding at EuroFins: D5; conditions: read-out: % inhibition at 10 µM D5 (%)
Outline: as §1

[3] = tested on: other dopamine receptors (D1, D2L, D2S, D3, and D5); assay: Selectivity against the other dopamine receptors; assay type: binding; conditions: for selectivity against all of the dopamine receptors tested: in words
[4] = target: T1, dopamine D4 receptor (D4R) (Homo sapiens, UniProt P21917); assay: D4 radioligand binding assay using Spiperone at EuroFins; conditions: run in duplicate
T1 sequence (P21917 1-419): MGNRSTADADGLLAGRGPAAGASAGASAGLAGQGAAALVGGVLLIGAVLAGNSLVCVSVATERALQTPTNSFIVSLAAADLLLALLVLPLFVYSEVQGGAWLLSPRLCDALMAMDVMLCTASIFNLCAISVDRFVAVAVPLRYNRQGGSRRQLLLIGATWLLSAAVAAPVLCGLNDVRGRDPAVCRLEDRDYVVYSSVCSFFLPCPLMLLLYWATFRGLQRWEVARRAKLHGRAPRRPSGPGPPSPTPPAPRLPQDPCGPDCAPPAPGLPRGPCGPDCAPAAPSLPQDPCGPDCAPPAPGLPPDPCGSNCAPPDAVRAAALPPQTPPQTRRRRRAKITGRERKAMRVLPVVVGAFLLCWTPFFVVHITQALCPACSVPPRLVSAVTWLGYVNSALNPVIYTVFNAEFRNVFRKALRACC

[5] = Metabolic soft-spot experiment in human liver microsomes; assay type: in vitro ADME
[6] = Metabolic soft-spot experiment in rat liver microsomes; assay type: in vitro ADME
[7] = in the presence of NADPH, in words

Chain of D5 (P21918 whole entry): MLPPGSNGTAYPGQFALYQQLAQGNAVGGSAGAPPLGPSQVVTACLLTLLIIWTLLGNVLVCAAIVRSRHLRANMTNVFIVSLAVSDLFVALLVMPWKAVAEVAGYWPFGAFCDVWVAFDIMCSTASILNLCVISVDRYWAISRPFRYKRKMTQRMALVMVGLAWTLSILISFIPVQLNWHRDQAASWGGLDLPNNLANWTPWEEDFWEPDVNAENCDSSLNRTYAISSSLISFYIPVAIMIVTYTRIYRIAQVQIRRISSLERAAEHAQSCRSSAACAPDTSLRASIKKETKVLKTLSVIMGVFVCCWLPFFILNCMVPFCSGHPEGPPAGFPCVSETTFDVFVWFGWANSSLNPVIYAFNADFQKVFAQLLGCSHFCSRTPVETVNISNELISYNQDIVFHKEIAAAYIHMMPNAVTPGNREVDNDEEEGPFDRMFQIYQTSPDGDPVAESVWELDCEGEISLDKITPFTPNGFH
Chain of D3 (P35462 whole entry): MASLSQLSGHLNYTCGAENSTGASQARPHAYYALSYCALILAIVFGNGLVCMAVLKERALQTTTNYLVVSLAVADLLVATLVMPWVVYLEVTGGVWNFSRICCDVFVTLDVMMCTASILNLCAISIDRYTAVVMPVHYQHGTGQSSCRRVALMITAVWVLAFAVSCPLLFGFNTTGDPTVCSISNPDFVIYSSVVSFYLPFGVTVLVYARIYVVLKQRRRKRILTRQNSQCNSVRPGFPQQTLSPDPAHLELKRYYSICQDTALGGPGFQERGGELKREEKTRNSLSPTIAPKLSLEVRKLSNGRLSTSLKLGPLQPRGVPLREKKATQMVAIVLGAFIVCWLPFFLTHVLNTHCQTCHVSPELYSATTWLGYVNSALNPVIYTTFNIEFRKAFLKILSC
Chain of D1 (P21728 whole entry): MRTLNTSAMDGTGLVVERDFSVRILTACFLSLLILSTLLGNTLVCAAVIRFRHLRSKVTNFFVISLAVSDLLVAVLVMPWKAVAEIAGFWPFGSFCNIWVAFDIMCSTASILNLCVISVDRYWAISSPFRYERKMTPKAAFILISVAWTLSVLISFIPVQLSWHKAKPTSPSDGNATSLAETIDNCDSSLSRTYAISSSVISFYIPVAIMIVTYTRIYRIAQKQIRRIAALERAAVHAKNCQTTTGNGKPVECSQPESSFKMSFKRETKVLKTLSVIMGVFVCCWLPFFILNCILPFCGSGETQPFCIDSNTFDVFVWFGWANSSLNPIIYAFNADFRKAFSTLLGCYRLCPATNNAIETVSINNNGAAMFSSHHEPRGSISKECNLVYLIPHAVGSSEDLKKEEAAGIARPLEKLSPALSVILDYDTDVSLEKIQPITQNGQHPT

## c1ccc(OC[C@@H]2CN(Cc3cn4ccccc4n3)CCO2)cc1 [Compound 4t]
[1]
  CLint scaled: 17.3 mL/min/kg
  predicted clearance: moderate
[2]
  CLint scaled: 154 mL/min/kg

## Cc1ccc(CN2CCO[C@H](CSc3ccccc3)C2)cc1C [Compound 5bb]
[1]
  CLint scaled: 366 mL/min/kg
D1
  inhibition at 10 µM: < 50%
D3
  inhibition at 10 µM: < 50%
D5
  inhibition at 10 µM: < 50%
[2]
  CLint scaled: 6440 mL/min/kg
[3]
  selectivity for D4 over the other dopamine receptors: > 1000 fold
  selectivity against all of the dopamine receptors tested: completely selective

## Clc1ccc(CN2CCO[C@H](COc3ccccc3)C2)cc1 [Compound 4a]
[1]
  CLint scaled: 147 mL/min/kg
[2]
  CLint scaled: 4520 mL/min/kg

## COc1ccc(CN2CCO[C@H](COc3cccc(F)c3)C2)cc1Cl [Compound 5m]
[1]
  CLint scaled: 93 mL/min/kg
D1
  inhibition at 10 µM: < 50%
D3
  inhibition at 10 µM: < 50%
D5
  inhibition at 10 µM: < 50%
[2]
  CLint scaled: 1500 mL/min/kg

## c1ccc(OC[C@@H]2CN(Cc3ncn4ccccc34)CCO2)cc1 [Compound 4u]
D1
  inhibition at 10 µM: < 50%
D3
  inhibition at 10 µM: < 50%
D5
  inhibition at 10 µM: < 50%

## Clc1ccc(CN2CCO[C@H](COc3ccccc3)C2)cc1Cl [Compound 4i]
[1]
  CLint scaled: 50.5 mL/min/kg
[2]
  CLint scaled: 621 mL/min/kg

## COc1ccc(CN2CCO[C@H](COc3ccccc3)C2)cc1F [Compound 4l]
[1]
  CLint scaled: 71.9 mL/min/kg
[2]
  CLint scaled: 2130 mL/min/kg

## Clc1ccc(CN2CCO[C@H](CCc3ccccc3)C2)cc1 [ML398]
[4]
  IC50: 0.13 µM
  Ki: 0.036 µM

## c1ccc(OC[C@@H]2CN(Cc3n[nH]c4ccccc34)CCO2)cc1 [Compound 4v]
D1
  inhibition at 10 µM: < 50%
D3
  inhibition at 10 µM: < 50%
D5
  inhibition at 10 µM: < 50%

## Fc1ccc2c(CN3CCO[C@H](COc4cccc(Cl)n4)C3)c[nH]c2c1 [Compound 5y, (S)-2-(((6-chloropyridin-2-yl)oxy)methyl)-4-((6-fluoro-1H-indol-3-yl)methyl)morpholine]
[5]; Compound A = N-dealkylation
  major metabolite in human microsomes: Compound A
[5]; [7]
  extent of metabolism in human liver microsomes: highly metabolized
[1]
  CLint scaled: 230 mL/min/kg
D1
  inhibition at 10 µM: < 50%
D3
  inhibition at 10 µM: < 50%
[6]; Compound B = N-dealkylation + oxidation
  major metabolite in rat microsomes: Compound B
[6]; [7]
  extent of metabolism in rat liver microsomes: highly metabolized
D5
  inhibition at 10 µM: < 50%
[2]
  CLint scaled: 4200 mL/min/kg
[3]
  selectivity for D4 over the other dopamine receptors: > 1000 fold
  selectivity against all of the dopamine receptors tested: fully selective; also recorded: completely selective

## COc1ccc2c(CN3CCO[C@H](COc4ccccc4)C3)c[nH]c2c1 [Compound 4dd]
[1]
  CLint scaled: 31.6 mL/min/kg
[2]
  CLint scaled: 184 mL/min/kg

## Fc1ccc2c(CN3CCO[C@H](COc4cccc(F)n4)C3)c[nH]c2c1 [Compound 5u]
[1]
  CLint scaled: 101 mL/min/kg
D1
  inhibition at 10 µM: < 50%
D3
  inhibition at 10 µM: < 50%
D5
  inhibition at 10 µM: < 50%
[2]
  CLint scaled: 4010 mL/min/kg
[3]
  selectivity against all of the dopamine receptors tested: fully selective

## COc1ccc(CN2CCO[C@H](COc3ccccc3)C2)cc1Cl [Compound 4n]
[1]
  CLint scaled: 78.7 mL/min/kg
D1
  inhibition at 10 µM: < 50%
D3
  inhibition at 10 µM: < 50%
D5
  inhibition at 10 µM: < 50%
[2]
  CLint scaled: 1600 mL/min/kg

## Clc1ccc(CN2CCO[C@H](COc3cccc(Cl)n3)C2)cc1 [Compound 5z]
[1]
  CLint scaled: 98.2 mL/min/kg
[2]
  CLint scaled: 5310 mL/min/kg

## COc1cc(CN2CCO[C@H](COc3ccccc3)C2)ccc1Cl [Compound 4p]
[1]
  CLint scaled: 79.7 mL/min/kg
[2]
  CLint scaled: 1500 mL/min/kg

## COc1cc(CN2CCO[C@H](COc3cccc(F)c3)C2)ccc1Cl [Compound 5n]
[1]
  CLint scaled: 68.9 mL/min/kg
D1
  inhibition at 10 µM: < 50%
D3
  inhibition at 10 µM: < 50%
D5
  inhibition at 10 µM: < 50%
[2]
  CLint scaled: 1770 mL/min/kg

## Fc1cc(CN2CCO[C@H](COc3ccccc3)C2)ccc1Cl [Compound 4g]
[1]
  CLint scaled: 65.3 mL/min/kg
  predicted clearance: moderate
[2]
  CLint scaled: 251 mL/min/kg

## Fc1cc(CN2CCO[C@H](COc3ccccc3)C2)ccc1C(F)(F)F [Compound 4j]
[1]
  CLint scaled: 50.5 mL/min/kg
[2]
  CLint scaled: 247 mL/min/kg

## c1ccc(OC[C@@H]2CN(Cc3ccc4[nH]ccc4c3)CCO2)cc1 [Compound 4z]
[1]
  CLint scaled: 135 mL/min/kg
[2]
  CLint scaled: 3140 mL/min/kg

## Clc1ccc(CN2CCO[C@H](CSc3ccccc3)C2)cc1 [Compound 5aa]
[1]
  CLint scaled: 122 mL/min/kg
D1
  inhibition at 10 µM: < 50%
D3
  inhibition at 10 µM: < 50%
D5
  inhibition at 10 µM: < 50%
[2]
  CLint scaled: 3220 mL/min/kg
[3]
  selectivity for D4 over the other dopamine receptors: > 1000 fold
  selectivity against all of the dopamine receptors tested: completely selective

## Fc1ccc2c(CN3CCO[C@H](COc4ccccc4)C3)c[nH]c2c1 [Compound 4ee]
[1]
  CLint scaled: 71.1 mL/min/kg
[2]
  CLint scaled: 1690 mL/min/kg

## Cc1ccc(CN2CCO[C@H](COc3ccccc3)C2)cc1C [Compound 4b]
D1
  inhibition at 10 µM: < 50%
D3
  inhibition at 10 µM: < 50%
D5
  inhibition at 10 µM: < 50%

## Clc1ccc2c(CN3CCO[C@H](COc4ccccc4)C3)c[nH]c2c1 [Compound 4aa]
[1]
  CLint scaled: 46.7 mL/min/kg
[2]
  CLint scaled: 614 mL/min/kg

## Cn1ncc2cc(CN3CCO[C@H](COc4ccccc4)C3)ccc21 [Compound 4y]
[1]
  CLint scaled: 60.5 mL/min/kg
[2]
  CLint scaled: 433 mL/min/kg
